Data taken from ChEMBL document CHEMBL1138589, “Development of novel aminoglycoside (NB54) with reduced toxicity and enhanced suppression of disease-causing premature stop mutations” (J Med Chem, 2009).
≈ marks a conversion by molar mass, not a printed value.

Columns and labels:
[1] = system: Nucleic Acid; test: Suppression of CFTR G542X nonsense mutant cDNA translation in TNT rabbit reticulocyte lysate transcription translation system at 25 to 100 uM at 30 degC after 90 mins by luciferase reporter gene assay
In short: (§1)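 A dual luciferase reporter plasmid carrying the nonsense-mutation context was used. Luciferase activities were read with a dual luciferase assay kit after incubation, and readthrough was calculated by a previously described method. Translation inhibition was monitored as the ratio of Renilla luciferase activity with versus without aminoglycoside.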

[2] = system: Nucleic Acid; test: Suppression of CFTR W1282X nonsense mutant cDNA translation in TNT rabbit reticulocyte lysate transcription translation system at 25 to 100 uM at 30 degC after 90 mins by luciferase reporter gene assay; in short: as §1
[3] = system: Nucleic Acid; test: Suppression of Dystrophin R3381X nonsense mutant cDNA translation in TNT rabbit reticulocyte lysate transcription translation system at 25 to 100 uM at 30 degC after 90 mins by luciferase reporter gene assay; in short: as §1
[4] = system: Nucleic Acid; test: Suppression of IDUA Q70X nonsense mutant cDNA translation in TNT rabbit reticulocyte lysate transcription translation system at 25 to 100 uM at 30 degC after 90 mins by luciferase reporter gene assay; in short: as §1
[5] = system: Nucleic Acid; test: Suppression of PCDH15 R3X nonsense mutant cDNA translation in TNT rabbit reticulocyte lysate transcription translation system at 25 to 100 uM at 30 degC after 90 mins by luciferase reporter gene assay; in short: as §1
[6] = system: HEK293; test: (§2) Toxicity against HEK293 cells; type: cell-based; settings: human, hek293; read-out: LC50 (the source's name)
[7] = Toxicity against african green monkey COS7 cells; type: cell-based, COS-7; settings: chlorocebus aethiops, read-out: LC50 (the source's name)
[8] = system: MDCK; test: (§3) Toxicity against MDCK cells; type: cell-based, Canis lupus familiaris; settings: dog, mdck; read-out: LC50 (the source's name)
[9] = system: Mus musculus; test: Acute toxicity in iv dosed BALB/c mouse assessed as mortality administered as single dose after 4 days; type: organism-based; settings: in vivo, 96 h
In short: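 Male BALB/c mice, […] (18-20 g), 12 h light/dark cycle at 20-22 °C, food and water ad libitum. Single intravenous tail-vein injection of 150 µL of drug in PBS (pH 7), 8 animals per concentration. Appearance, behaviour and mortality were monitored for 4 days, and LD50 was derived by the Reed and Muench method.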

[10] = system: Escherichia coli; test: Antibacterial activity against Escherichia coli R477-100 by double-microdilution method; type: functional
[11] = Ototoxicity in mouse organ of Corti cochlear explants assessed as inner hair cell loss at 0.1 mM by F-actin staining; type: toxicity; settings: 100 µM
In short: (§4)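 Cochlea dissected from postnatal day 3 mice; organ of Corti/spiral ganglion flat preparation cultured serum-free (BME, supplement, 1% BSA, 2 mM glutamine, glucose, penicillin) at 37°C, 5% CO2, 24 h before medium swapped for drug-containing medium. Fixed in 4% paraformaldehyde, permeabilized with Triton X-100, blocked with goat serum, F-actin stained with fluorescent phalloidin; basal segments examined.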

[12] = Ototoxicity in mouse organ of Corti cochlear explants assessed as outer hair cell loss at 0.1 mM by F-actin staining; type: toxicity; settings: 100 µM; in short: as §4
[13] = Ototoxicity in mouse organ of Corti cochlear explants assessed as inner hair cell loss at 1 mM by F-actin staining; type: toxicity; settings: 1000 µM; in short: as §4
[14] = Ototoxicity in mouse organ of Corti cochlear explants assessed as inner hair cell loss at 0.2 mM by F-actin staining; type: toxicity; settings: 200 µM; in short: as §4
[15] = Ototoxicity in mouse organ of Corti cochlear explants assessed as outer hair cell loss at 0.2 mM by F-actin staining; type: toxicity; settings: 200 µM; in short: as §4
[16] = system: Ribosomal RNA A-site; test: Binding affinity to human cytoplasmic ribosomal RNA A-site assessed as thermal stability at compound/RNA ratio of 5 by UV melting profile method; type: nucleic-acid assay
In short: (§5)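 UV melting of RNA A-site model oligonucleotide, 2 µM in strand, drug 0 to 10 µM, in 10 mM EPPS (pH 7.0), 10 mM NaCl. RNA preheated 85 °C 5 min and slowly cooled. Absorbance read at 274 nm, 1 cm path, 0.5 °C steps with 1.5 min equilibration per step; ΔTm derived.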

[17] = system: Escherichia coli; test: Inhibition of protein translation in Escherichia coli by coupled transcription/translation assay; type: functional
[18] = Ototoxicity in mouse organ of Corti cochlear explants assessed as outer hair cell loss at 1 mM by F-actin staining; type: toxicity; settings: 1000 µM; in short: as §4
[19] = system: Nucleic Acid; test: Suppression of PCDH15 R245X nonsense mutant cDNA translation in TNT rabbit reticulocyte lysate transcription translation system at 25 to 100 uM at 30 degC after 90 mins by luciferase reporter gene assay; in short: as §1
[20] = system: Nucleic Acid; test: Suppression of IDUA W402X nonsense mutant cDNA translation in TNT rabbit reticulocyte lysate transcription translation system at 25 to 100 uM at 30 degC after 90 mins by luciferase reporter gene assay; in short: as §1
[21] = system: Nucleic Acid; test: Suppression of PCDH15 R3X nonsense mutant cDNA translation in african green monkey COS7 cells at 1 mg/mL; type: cell-based; settings: COS-7
In short: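 Dual luciferase reporter carrying PCDH15-R3X transfected into COS-7 cells by lipofection. Compound added 5 h post-transfection. Luciferase activity measured with a dual luciferase assay system, and readthrough calculated by a previously described method.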

[22] = system: Ribosomal RNA A-site; test: Binding affinity to human cytoplasmic ribosomal RNA A-site; type: nucleic-acid assay; in short: as §5
[23] = as §2; type: cell-based; settings: human, HEK293 cells; read-out: LC50 (the source's name)
[24] = as §3; type: cell-based, Canis lupus familiaris; settings: dog, MDCK cells; read-out: LC50 (the source's name)
[25] = system: Nucleic Acid; test: Suppression of PCDH15 R3X nonsense mutant cDNA translation in african green monkey COS7 cells at 0.5 mg/mL; type: cell-based; settings: COS-7
In short: (§6)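 COS-7 cells were lipofected with the dual luciferase construct carrying PCDH15 R3X, and drugs were added 5 h after transfection at varying concentrations. Maximal doses were set from LC50 in COS-7 cells to keep cell viability above 80%. Stop-codon readthrough was read by dual luciferase assay and calculated by a previously described method.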

[26] = system: Nucleic Acid; test: Suppression of PCDH15 R3X nonsense mutant cDNA translation in african green monkey COS7 cells at 0.25 mg/mL; type: cell-based; settings: COS-7; in short: as §6

| Compound | Activity [1] | Activity [2] | Activity [3] | Activity [4] | Activity [5] | CC50 [6] | CC50 ([7]; cos-7) | CC50 [8] | LD50 [9] | MIC [10] | Activity [11] | Activity [12] | Activity [13] | Activity [14] | Activity [15] | ΔTm [16] | IC50 ([17]; Escherichia coli) | Activity [18] | Activity [19] | Activity [20] | further results |
| --- | --- | --- | --- | --- | --- | --- | --- | --- | --- | --- | --- | --- | --- | --- | --- | --- | --- | --- | --- | --- | --- |
| NCC[C@H](O)C(=O)N[C@@H]1C[C@H](N)[C@@H](O[C@H]2O[C@H](CO)[C@@H](O)[C@H](O)[C@H]2N)[C@H](O[C@@H]2O[C@H](CN)[C@@H](O)[C@H]2O)[C@H]1O | 50% | 50% | 50% | 50% | 50% | 2800 µM | 9300 µM | 3300 µM | 500 mg/kg | 588 µM (≈ 327 µg/mL) | Non-toxic | Non-toxic | Non-toxic | Toxic | Toxic | 9.7 °C | 0.159 µM | Non-toxic | 50% | 50% | Activity [21]: 5.25% |
| NC[C@H]1O[C@@H](O[C@@H]2[C@@H](O)[C@H](N)C[C@H](N)[C@H]2O[C@H]2O[C@H](CO)[C@@H](O)[C@H](O)[C@H]2N)[C@H](O)[C@@H]1O | 30% | 30% | 30% | 30% | 30% | – | – | – | 240 mg/kg | 790 µM (≈ 359 µg/mL) | Non-toxic | Non-toxic | Non-toxic | Toxic | Toxic | 4.5 °C | 0.415 µM | Non-toxic | 30% | 30% | Ka [22]: 4.7 ×10³ /M; CC50 [23]: 7400 µM; CC50 ([7]; COS7 cells): 10800 µM; CC50 [24]: 11500 µM; Activity [21]: 2.75% |
| NC[C@@H]1O[C@H](O[C@H]2[C@@H](O)[C@H](O[C@@H]3[C@@H](O)[C@H](N)C[C@H](N)[C@H]3O[C@H]3O[C@H](CO)[C@@H](O)[C@H](O)[C@H]3N)O[C@@H]2CO)[C@H](N)[C@@H](O)[C@@H]1O [PAROMOMYCIN] | 40% | 40% | 40% | 40% | 40% | – | – | – | 80 mg/kg | 22 µM (≈ 13.5 µg/mL) | – | – | – | – | – | – | 0.056 µM | – | 40% | 40% | CC50 [23]: 1200 µM; CC50 ([7]; COS7 cells): 1400 µM; CC50 [24]: 1500 µM; Activity [25]: 1.62% |
| GENTAMICIN [listing 1 of 2 here] | – | – | – | – | – | 1100 µM | 750 µM | 780 µM | 60 mg/kg | – | – | – | – | – | – | – | – | – | – | – | IC50 [17]: 0.02 µM |
| GENTAMICIN [listing 2 of 2 here] | 50% | 50% | 50% | 50% | 50% | – | – | – | – | 6 µM | – | – | – | – | – | – | – | – | 50% | 50% | Activity [26]: 1.86% |
